The source made the active and inactive calls. The rule behind the calls is not given here.
How the values were obtained:
[1] = target: P2Y purinoceptor 2 (Homo sapiens) (UniProt P41231); assay: Agonist activity at recombinant human P2RY2 expressed in AD293 cells assessed as increase in intracellular calcium levels by Fluo-4/AM dye-based spectrofluorometer; assay type: functional, cell-based
How it was run: (§1)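 Human P2Y2, P2Y4 or P2Y6 receptor stably expressed in AD293 cells. Compound at 100 μM. Agonism read as change in intracellular calcium (Δ[Ca2+]i), with UDP or UTP as control.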

[2] = target: T1, Ectonucleoside triphosphate diphosphohydrolase 2 (Homo sapiens) (UniProt Q9Y5L3); assay: Inhibition of human NTPDase2 at 100 uM using ATP as substrate preincubated for 3 mins followed by substrate addition measured after 10 mins by malachite green reagent-based assay
T1 sequence (whole entry): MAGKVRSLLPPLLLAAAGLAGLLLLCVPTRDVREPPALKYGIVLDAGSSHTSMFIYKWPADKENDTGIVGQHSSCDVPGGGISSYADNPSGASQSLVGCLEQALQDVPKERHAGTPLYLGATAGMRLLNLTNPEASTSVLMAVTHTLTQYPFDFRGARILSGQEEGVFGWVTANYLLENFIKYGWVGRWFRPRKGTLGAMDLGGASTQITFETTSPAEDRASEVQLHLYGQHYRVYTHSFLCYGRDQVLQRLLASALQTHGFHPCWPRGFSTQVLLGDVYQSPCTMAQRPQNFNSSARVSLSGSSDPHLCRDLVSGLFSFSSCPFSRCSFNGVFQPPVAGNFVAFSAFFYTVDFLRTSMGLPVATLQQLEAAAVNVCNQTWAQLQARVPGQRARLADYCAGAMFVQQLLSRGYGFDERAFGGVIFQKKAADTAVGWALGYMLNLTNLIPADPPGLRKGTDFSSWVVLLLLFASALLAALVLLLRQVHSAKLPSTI
How it was run: (§2)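 Compound at 100 μM, 3 min preincubation, 100 μM ATP, 10 min. Stopped with malachite green; Pi read at 630 nm. Blank with enzyme added after stop subtracted. Activity with ATP alone taken as 100%.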

[3] = target: P2Y purinoceptor 6 (Homo sapiens) (UniProt Q15077); assay: Agonist activity at recombinant human P2RY6 expressed in AD293 cells assessed as increase in intracellular IP1 levels; assay type: functional, cell-based
Sequence of P2Y purinoceptor 6 (Homo sapiens) (Q15077 whole entry): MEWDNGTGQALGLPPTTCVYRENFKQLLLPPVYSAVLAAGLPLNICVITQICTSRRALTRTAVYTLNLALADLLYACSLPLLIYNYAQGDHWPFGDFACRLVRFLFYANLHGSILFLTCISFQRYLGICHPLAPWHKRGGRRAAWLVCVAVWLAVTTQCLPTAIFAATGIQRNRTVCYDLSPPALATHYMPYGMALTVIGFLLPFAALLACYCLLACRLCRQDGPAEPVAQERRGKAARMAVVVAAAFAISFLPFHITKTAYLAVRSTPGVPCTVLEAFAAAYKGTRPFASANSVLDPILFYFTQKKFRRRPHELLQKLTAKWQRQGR
How it was run: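 Human P2Y6 receptor stably expressed in AD293 cells. Compound at 100 μM. Gq activation read as accumulation of inositol 1-phosphate (IP1).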

[4] = target: P2Y purinoceptor 6 (Homo sapiens) (UniProt Q15077); assay: Agonist activity at recombinant human P2RY6 expressed in AD293 cells assessed as increase in intracellular calcium levels by Fluo-4/AM dye-based spectrofluorometer; assay type: functional, cell-based; how it was run: as §1
[5] = target: T2, Ectonucleotide pyrophosphatase/phosphodiesterase family member 1 (Homo sapiens) (UniProt P22413); assay: Inhibition of human NPP1 at 100 uM using pNP-TMP as substrate preincubated for 3 mins followed by substrate addition measured after 15 mins relative to control
T2 sequence (whole entry): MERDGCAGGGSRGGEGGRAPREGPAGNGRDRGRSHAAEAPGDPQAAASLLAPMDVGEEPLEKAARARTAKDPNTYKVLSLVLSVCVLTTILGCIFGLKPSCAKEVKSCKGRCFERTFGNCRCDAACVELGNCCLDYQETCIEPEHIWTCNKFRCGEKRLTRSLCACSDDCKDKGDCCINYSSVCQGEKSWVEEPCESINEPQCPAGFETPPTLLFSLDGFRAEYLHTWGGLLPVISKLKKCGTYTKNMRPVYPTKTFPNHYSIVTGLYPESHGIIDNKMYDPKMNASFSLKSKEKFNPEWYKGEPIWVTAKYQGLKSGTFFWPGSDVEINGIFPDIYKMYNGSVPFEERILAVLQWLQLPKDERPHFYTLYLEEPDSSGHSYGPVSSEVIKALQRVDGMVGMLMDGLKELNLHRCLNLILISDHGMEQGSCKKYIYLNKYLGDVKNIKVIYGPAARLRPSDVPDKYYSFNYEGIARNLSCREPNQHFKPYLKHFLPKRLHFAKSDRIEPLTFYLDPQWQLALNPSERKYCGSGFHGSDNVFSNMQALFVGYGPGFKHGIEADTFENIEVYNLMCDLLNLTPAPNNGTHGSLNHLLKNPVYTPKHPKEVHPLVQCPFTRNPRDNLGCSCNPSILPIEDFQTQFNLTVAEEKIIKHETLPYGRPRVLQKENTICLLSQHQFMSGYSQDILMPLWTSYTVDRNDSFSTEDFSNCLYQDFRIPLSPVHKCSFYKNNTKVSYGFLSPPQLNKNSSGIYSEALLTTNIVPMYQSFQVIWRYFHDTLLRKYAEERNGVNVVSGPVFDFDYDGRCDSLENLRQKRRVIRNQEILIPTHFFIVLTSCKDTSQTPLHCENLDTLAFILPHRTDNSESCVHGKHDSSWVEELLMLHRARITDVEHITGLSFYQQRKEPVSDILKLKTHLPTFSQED
How it was run: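 Human NPP1 (4−5 μg) or NPP3 (12−14 μg) cell lysate in mM 1 CaCl2, 140 NaCl, 5 KCl, 50 Tris pH 8.5, 37 °C. Compound at 100 μM, 3 min preincubation, 100 μM pNP-TMP substrate. p-Nitrophenol read at 405 nm after 15 min. Blank with enzyme added at end subtracted. Activity without compound taken as 100%. At least two independent experiments in triplicate.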

[6] = target: T3, Ectonucleoside triphosphate diphosphohydrolase 3 (Homo sapiens) (UniProt O75355); assay: Inhibition of human NTPDase3 at 100 uM using ATP as substrate preincubated for 3 mins followed by substrate addition measured after 10 mins by malachite green reagent-based assay; how it was run: as §2
T3 sequence (whole entry): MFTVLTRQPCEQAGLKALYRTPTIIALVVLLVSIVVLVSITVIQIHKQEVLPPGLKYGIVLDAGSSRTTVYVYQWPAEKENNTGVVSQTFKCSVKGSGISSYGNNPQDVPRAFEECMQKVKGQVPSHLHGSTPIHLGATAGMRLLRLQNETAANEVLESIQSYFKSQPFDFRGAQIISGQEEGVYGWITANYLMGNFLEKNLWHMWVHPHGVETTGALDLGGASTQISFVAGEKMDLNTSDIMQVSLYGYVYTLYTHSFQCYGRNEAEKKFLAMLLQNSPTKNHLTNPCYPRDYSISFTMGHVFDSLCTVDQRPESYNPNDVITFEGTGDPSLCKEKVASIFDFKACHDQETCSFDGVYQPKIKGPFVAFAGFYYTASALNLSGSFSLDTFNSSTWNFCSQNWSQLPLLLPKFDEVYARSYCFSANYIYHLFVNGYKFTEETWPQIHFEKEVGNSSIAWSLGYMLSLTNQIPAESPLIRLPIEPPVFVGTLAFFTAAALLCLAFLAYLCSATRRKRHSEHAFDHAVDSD

Sequence of P2Y purinoceptor 2 (Homo sapiens) (P41231 whole entry): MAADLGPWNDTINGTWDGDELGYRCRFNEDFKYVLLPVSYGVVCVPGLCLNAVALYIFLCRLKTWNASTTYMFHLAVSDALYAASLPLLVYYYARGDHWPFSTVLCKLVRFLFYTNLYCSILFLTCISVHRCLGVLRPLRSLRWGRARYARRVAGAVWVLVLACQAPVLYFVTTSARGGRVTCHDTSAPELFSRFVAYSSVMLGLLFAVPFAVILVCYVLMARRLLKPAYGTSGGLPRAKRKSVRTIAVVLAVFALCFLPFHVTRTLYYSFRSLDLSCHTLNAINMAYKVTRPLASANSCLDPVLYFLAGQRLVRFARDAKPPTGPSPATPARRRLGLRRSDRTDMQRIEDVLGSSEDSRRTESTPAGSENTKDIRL

Compound	Activity [1]	inhibition [2]	Activity [3]	Activity [4]	inhibition [5] [%]	inhibition [6]
O=c1ccn([C@@H]2O[C@H](COP(=S)(S)OP(=O)(O)O)[C@@H](O)[C@H]2O)c(=O)[nH]1 (stereo partly drawn)	inactive	15%	Active	Active	80 to 100	15%
O=c1ccn([C@@H]2O[C@H](COP(=S)(S)OP(=O)(O)CP(=O)(O)O)[C@@H](O)[C@H]2O)c(=O)[nH]1 (stereo partly drawn)	inactive	15%	inactive	Active	80 to 100	15%
O=c1ccn([C@@H]2O[C@H](COP(=S)(S)OP(=O)(O)OP(=O)(O)O)[C@@H](O)[C@H]2O)c(=O)[nH]1 (stereo partly drawn)	inactive	inactive	Active	Active	100	inactive

Source: ChEMBL document CHEMBL4177769, “Highly Selective and Potent Ectonucleotide Pyrophosphatase-1 (NPP1) Inhibitors Based on Uridine 5'-Pα,α-Dithiophosphate Analogues” (J Med Chem, 2018)
